The target in assay [1] is T1, 5-hydroxytryptamine receptor 1A (Homo sapiens, UniProt P08908).
T1 sequence (P08908 whole entry): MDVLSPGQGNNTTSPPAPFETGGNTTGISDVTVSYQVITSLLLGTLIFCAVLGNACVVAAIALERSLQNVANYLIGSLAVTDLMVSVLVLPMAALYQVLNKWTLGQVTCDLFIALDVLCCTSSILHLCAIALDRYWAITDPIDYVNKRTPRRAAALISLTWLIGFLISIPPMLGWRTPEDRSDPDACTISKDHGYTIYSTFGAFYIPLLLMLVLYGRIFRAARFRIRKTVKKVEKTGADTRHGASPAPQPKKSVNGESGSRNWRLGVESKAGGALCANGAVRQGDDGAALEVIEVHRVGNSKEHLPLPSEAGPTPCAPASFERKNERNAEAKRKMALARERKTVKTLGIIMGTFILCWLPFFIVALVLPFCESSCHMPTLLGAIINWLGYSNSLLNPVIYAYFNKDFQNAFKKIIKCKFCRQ
Nature of the assay: Displacement of [3H]8-hydroxy-2-(di-n-propylamino)tetralin from human 5-hydroxytryptamine 1A receptor. The method, boiled down:
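Membranes of HeLa cells stably transfected with human 5-HT1A (genomic clone G-21), in 50 mM Tris-HCl pH 7.4, 2.5 mM MgCl2, 10 μM pargiline. […] Nonspecific binding defined with 10 μM 5-HT. Filtration, scintillation counting. Ki by Cheng–Prusoff; 2–3 experiments in triplicate.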
(Loss of bound radioactivity is the signal in a displacement assay; it reports binding, not function.)

Assay [2] addresses T2, Alpha-1B adrenergic receptor (Rattus norvegicus) (UniProt P15823).
T2 sequence (whole entry): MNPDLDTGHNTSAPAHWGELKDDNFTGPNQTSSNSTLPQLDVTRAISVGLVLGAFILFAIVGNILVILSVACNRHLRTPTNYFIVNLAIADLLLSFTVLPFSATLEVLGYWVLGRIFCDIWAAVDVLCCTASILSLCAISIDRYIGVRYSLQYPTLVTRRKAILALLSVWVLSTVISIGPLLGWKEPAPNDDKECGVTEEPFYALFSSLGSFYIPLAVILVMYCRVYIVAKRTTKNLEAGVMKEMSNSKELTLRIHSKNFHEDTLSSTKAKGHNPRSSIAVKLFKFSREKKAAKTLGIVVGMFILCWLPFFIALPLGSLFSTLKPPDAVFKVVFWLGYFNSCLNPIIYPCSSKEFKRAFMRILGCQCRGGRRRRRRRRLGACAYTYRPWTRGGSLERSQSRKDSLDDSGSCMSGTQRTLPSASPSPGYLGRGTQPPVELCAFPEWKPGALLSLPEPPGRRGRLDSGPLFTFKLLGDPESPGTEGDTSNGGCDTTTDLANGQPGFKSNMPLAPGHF
Nature of the assay: Antagonism of Alpha-1B adrenergic receptor subtype (-)-phenylephrine-induced contraction of rat spleen. The class given is functional, tissue-based. An outline of the steps:
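Rat spleen, isometric cumulative (–)-phenylephrine curves at 30-min intervals; first discarded, second taken as control. Antagonist was equilibrated 30 min before the next curve.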

Assay [3] has as its target T3, Alpha-1A adrenergic receptor (Rattus norvegicus) (UniProt P43140).
T3 sequence (whole entry): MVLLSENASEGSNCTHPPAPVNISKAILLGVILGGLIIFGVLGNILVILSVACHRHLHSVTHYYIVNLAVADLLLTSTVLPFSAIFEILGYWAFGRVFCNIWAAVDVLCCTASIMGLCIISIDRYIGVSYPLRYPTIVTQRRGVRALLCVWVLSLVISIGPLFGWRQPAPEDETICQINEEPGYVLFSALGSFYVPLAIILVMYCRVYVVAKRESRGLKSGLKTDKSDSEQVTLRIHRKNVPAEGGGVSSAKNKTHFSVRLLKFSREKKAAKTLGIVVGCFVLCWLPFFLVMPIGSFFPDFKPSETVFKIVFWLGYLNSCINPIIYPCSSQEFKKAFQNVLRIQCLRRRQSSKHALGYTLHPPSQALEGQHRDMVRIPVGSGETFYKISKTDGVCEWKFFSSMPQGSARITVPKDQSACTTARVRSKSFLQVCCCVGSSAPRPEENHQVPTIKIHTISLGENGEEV
The assay can be described thus: Antagonist activity against Alpha-1A adrenergic receptor (-)-noradrenaline-induced contraction of rat prostatic vas deferens. The class given is functional, tissue-based. An outline of the steps:
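Isolated rat prostatic vas deferens with 0.01 μM desipramine in the bath. Isotonic cumulative (–)-noradrenaline curves were run at 30-min intervals: first discarded, second as control, then antagonist equilibrated 30 min before a new curve. pKb by Arunlakshana–Schild from dose ratios of EC50, at 2–3 antagonist concentrations, each tested four times.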

For assay [4], the target named is T4, Alpha-1D adrenergic receptor (Rattus norvegicus) (UniProt P23944).
T4 sequence (whole entry): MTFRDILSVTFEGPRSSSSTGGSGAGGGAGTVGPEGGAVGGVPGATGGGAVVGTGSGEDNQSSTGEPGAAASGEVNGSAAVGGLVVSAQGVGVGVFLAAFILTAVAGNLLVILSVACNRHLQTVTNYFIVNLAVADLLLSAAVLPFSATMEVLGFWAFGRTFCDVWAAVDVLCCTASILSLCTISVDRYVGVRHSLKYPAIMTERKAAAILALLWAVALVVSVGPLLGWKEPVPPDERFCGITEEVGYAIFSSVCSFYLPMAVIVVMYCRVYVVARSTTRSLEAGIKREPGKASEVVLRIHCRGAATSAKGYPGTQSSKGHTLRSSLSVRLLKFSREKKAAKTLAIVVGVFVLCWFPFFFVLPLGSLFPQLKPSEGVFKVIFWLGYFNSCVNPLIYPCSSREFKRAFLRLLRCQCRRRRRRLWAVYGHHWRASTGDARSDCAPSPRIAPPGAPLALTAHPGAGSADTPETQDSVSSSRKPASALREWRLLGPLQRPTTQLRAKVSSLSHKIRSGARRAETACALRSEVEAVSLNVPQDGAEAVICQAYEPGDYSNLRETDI
The assay can be described thus: Alpha-1D adrenergic receptor subtype blocking activity (antagonism) against (-)-noradrenaline-induced contraction of rat thoracic aorta. It is filed as functional, tissue-based. The method, boiled down:
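Helicoidal strips of rat thoracic aorta under 1 g tension, bath with 0.01 μM desipramine and 1 μM (±)-propranolol, equilibrated ≥1 h. Cumulative (–)-noradrenaline curves at 30-min intervals: first two discarded, third as control, fourth after 30-min antagonist exposure. pKb by Arunlakshana–Schild from EC50 dose ratios at 2–3 antagonist concentrations, each tested four times.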

For assay [5], the target named is T5, Alpha-1A adrenergic receptor (Homo sapiens, UniProt P35348).
T5 sequence (P35348 whole entry): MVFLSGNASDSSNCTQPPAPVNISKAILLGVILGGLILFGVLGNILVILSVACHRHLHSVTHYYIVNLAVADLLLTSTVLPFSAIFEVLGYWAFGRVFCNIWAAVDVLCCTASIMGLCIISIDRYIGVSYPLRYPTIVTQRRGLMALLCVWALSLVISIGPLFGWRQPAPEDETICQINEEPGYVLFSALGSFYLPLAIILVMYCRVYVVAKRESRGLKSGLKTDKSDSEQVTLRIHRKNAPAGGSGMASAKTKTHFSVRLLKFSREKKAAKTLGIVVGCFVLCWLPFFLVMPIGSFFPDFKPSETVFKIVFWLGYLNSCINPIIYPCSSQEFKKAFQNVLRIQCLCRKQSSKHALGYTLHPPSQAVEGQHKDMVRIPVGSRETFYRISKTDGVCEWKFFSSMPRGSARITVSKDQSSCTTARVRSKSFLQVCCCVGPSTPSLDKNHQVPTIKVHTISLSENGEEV
Nature of the assay: Displacement of [3H]prazosin from human cloned Alpha-1A adrenergic receptor. The method, boiled down: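 CHO cells stably transfected with each human α1 subtype; 30 μg membrane protein in 50 mM Tris-HCl pH 7.4 with 0.1–0.4 nM [3H]prazosin, 30 min at 25 °C. Competitors 1 pM–10 μM. Nonspecific binding defined with 10 μM phentolamine. Filtration, scintillation counting. Ki by Cheng–Prusoff; 2–3 experiments in triplicate.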

Assay [6] concerns the target Serotonin 2 (5-HT2) receptor (Rattus norvegicus, UniProt P30994+P08909+P14842). Nature of the assay: Displacement of [3H]ketanserin from rat brain 5-hydroxytryptamine 2 receptor. The method, boiled down:
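Rat cerebral cortex membranes (male Sprague–Dawley) in Tris-HCl pH 7.4 with 10 μM pargiline and 0.1% ascorbic acid were incubated 20 min at 37 °C with 0.7–1.3 nM [3H]ketanserin (5-HT2A). Nonspecific binding was defined by 2 μM ketanserin. Bound label was counted after filtration, and Ki was derived by Cheng–Prusoff.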

Regarding `COc1cccc(OC)c1O[C@@H]1CCC(NCC2COc3ccccc3O2)C1O` (stereo in doubt; 8) [listing 1 of 2 here], the Ki in assay [1] is 33.9 nM.
On to `COc1ccccc1O[C@@H]1CCC(NCC2COc3ccccc3O2)C1O` (stereo in doubt; 5) [listing 1 of 2 here], for which the figures for the pKb in assay [2], in assay [3] and in assay [4] were 6.24, 5.68 and 7.15, respectively.
With `COc1ccccc1O[C@@H]1CCC(NCC2COc3ccccc3O2)C1O` (stereo in doubt; 5) [listing 2 of 2 here], the Ki in assay [1] is 24.5 nM.
As for `COc1cccc(OC)c1O[C@@H]1CCC(NCC2COc3ccccc3O2)C1O` (stereo in doubt; 8) [listing 2 of 2 here], the pKb is 6.17 in assay [2], 5.79 in assay [3] and 6.94 in assay [4].
In the same order, the values of `COc1ccccc1O[C@@H]1CCC(NCC2COc3ccccc3O2)C1O` (stereo in doubt; 6) [listing 1 of 2 here] are 6.8, 6.56 and 7.3.
The molecule `COc1ccccc1O[C@@H]1CCC(NCC2COc3ccccc3O2)C1O` (stereo in doubt; 6) [listing 2 of 2 here] had a Ki in assay [1] of 26.9 nM. This counts as double-digit nanomolar.
In the case of `COc1cccc(OC)c1O[C@@H]1CCC(NCC2COc3ccccc3O2)C1O` (stereo in doubt; 7) [listing 1 of 2 here], the pKb stood at 6.27 in assay [2], 5.89 in assay [3] and 7.32 in assay [4].
`COc1cccc(OC)c1O[C@@H]1CCC(NCC2COc3ccccc3O2)C1O` (stereo in doubt; 7) [listing 2 of 2 here]: affinity in assay [1] was put at a Ki of 50.1 nM.
Regarding `OC1C(NCC2COc3ccccc3O2)CC[C@H]1Oc1ccccc1` (stereo in doubt; 3), the pKb in assay [2] is 6.45; in assay [3], 5.48; in assay [4], 7.66.
`OC1C(NCC2COc3ccccc3O2)CC[C@H]1Oc1ccccc1` (stereo in doubt; 4): the pKb in assay [2] worked out at 6.47; in assay [3], 5.7; in assay [4] it was 7.85.
Turning to `COc1cccc(OC)c1OCCNCC1COc2ccccc2O1` (stereo not drawn), the Ki in assay [5] was 0.427 nM; in assay [1], 2.09 nM. Besides, the pKb in assay [2] was found to be 8.21; in assay [3], 9.36; in assay [4], 8.6. In addition, the “Log Ki” value in assay [6] is -6.

A word on the Ki: it is the equilibrium dissociation constant of an inhibitor or competing ligand from its target. Usually pKb stands for −log10 of the Kb, conventionally taken in molar units. Low values mean a high Kb, high ones a low Kb.

The values above are taken from ChEMBL document CHEMBL1132183 (J Med Chem, 1999).
